Assay: Toxicity liver stage against HepG2, at 10uM
Assay type: cell-based
Set-up: test concentration 10 uM, cell line HepG2-A16-CD81EGFP
Conditions: human, HepG2-A16-CD81EGFP cells; read-out: INHIBITION
Procedure, shortened: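 Uninfected HepG2-A16-CD81EGFP cells, 3 × 10^3 per well, 1536-well, plated on prespotted compound at 10 μM final, parasite-free screening media added to match infected plates; puromycin 10 μM positive, DMSO 0.5% negative; run in parallel with 48 h PbLuc assay at 37 °C, 5% CO2; viability by CellTiter-Glo luminescence, normalized to controls.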

| Compound | cytotoxicity at 10 µM |
| --- | --- |
| COc1cccc(CN2CCN3C(=O)NC[C@H]3C2)n1 | -1.45% |
| CCCc1nnc(SCc2cc(=O)n3c4c(sc3n2)CCCC4)[nH]1 | -1.05% |
| Cn1ccc2cc(C(=O)N3CC[C@@]4(O)CCCC[C@H]4C3)ccc21 | -46.8% |
| CC(C)CNc1c(NCc2ccco2)c(=O)c1=O | -10.6% |
| Cc1nc2sc(C(=O)N3CCNC(=O)C3)c(C)c2c(=O)[nH]1 | 4.13% |
| CC(=O)Nc1ccc(SCC(=O)NCC2CCCO2)nn1 (stereo not given) | -16.7% |
| O=C(Nc1cccs1)N1CC(c2nc(C3CC3)no2)C1 | -0.921% |
| CC(=O)N1CCC2(CCCN(C(=O)CCN3CCCCC3)C2)C1 (stereo not given) | 0.906% |
| Cc1cccc(N2CC3(CCN(S(=O)(=O)c4cccs4)C3)CC2=O)c1 (stereo not given) | -1.21% |
| Cn1cnc(C(=O)N2CC3(CCN(S(=O)(=O)c4ccccc4)C3)C2)c1 | 3.8% |
| CN(C)C(=O)N1CCC2(CC(=O)N(c3ccc4c(c3)OCO4)C2)C1 (stereo not given) | 8.04% |
| O=C(Nc1ccccc1)C1=NOC2(CCCNC2)C1 (stereo not given) | 1.02% |
| Cc1noc(C2CCC3(CCN(C(=O)c4cnccn4)CC3)O2)n1 (stereo not given) | 7.19% |
| COCC(=O)N1CCC2(COCc3c(C)nc(N(C)C)nc32)C1 (stereo not given) | 9.09% |
| O=C(NCC1CCCO1)c1nc2c(s1)CCCN2c1ncccn1 (stereo not given) | -5.17% |
| O=C(NCCN1CCOCC1)c1cc(-c2ccc3c(c2)CCO3)n[nH]1 | -2.95% |
| O=C(c1cnn2c1OCCC2)N1CCN(C/C=C/c2ccccc2)CC1 | 9.28% |
| O=C(CC1CCCC1)NCCn1ccc(-c2ccccn2)n1 | 5.5% |
| CCN1C(=O)CCCC12CCCN(C(=O)c1conc1C)C2 (stereo not given) | 4.57% |
| O=C(c1cccs1)N1C[C@H]2CC[C@@]3(N=C(c4ccccc4)NC3=O)[C@H]2C1 | -9.84% |
| Cc1ccccc1CN1CCN(c2ncnc3c2NC(=O)CN3)CC1 | 6.78% |
| Cc1cccc(NC(=O)CN2C(=O)CC(C)(C)c3ccccc32)n1 | 2.2% |

| Compound | cytotoxicity at 10 µM |
| --- | --- |
| CCC(=O)N1CCCCC1c1nc(CN(C)C(C)=O)cc(N(C)C)n1 (stereo not given) | -3.17% |
| CC(=O)N[C@@H]1CN(C(=O)c2cccc(C(F)(F)F)c2)C[C@H]1O | 1.9% |
| CNc1ccc(C2CN(c3cc(C)nc(N)n3)CCO2)nc1 (stereo not given) | 4.72% |
| CCc1nnc(Nc2cc(C)nc(C3CN(C(C)=O)CCO3)c2)s1 (stereo not given) | 4.74% |
| Cc1nc(N)cc(C2CCN2CCC(N)=O)n1 (stereo not given) | -1.21% |
| Cc1ccnn1CCC(=O)N1CCCC[C@]2(C)NC(=O)CCC[C@H]12 | -0.822% |
| COCC(=O)N1C[C@@H](c2cccc(OC)c2)[C@@]2(CCCCC(=O)N2)C1 | 1.62% |
| Nc1ccc(CC2CCCN(Cc3c[nH]cn3)C2)nn1 (stereo not given) | -0.701% |
| C[C@]1(O)CCN(Cc2ncccc2F)C[C@@H]1Oc1cccc(F)c1 | -1.37% |
| Cc1cccnc1Nc1nccc(C2CN(CC(N)=O)C2)n1 | -34.3% |
| CC(=O)N1CCCC(c2ccc(N3CCOCC3)cn2)C1 (stereo not given) | -18.9% |
| COCCC(=O)N1CCC(c2cncc(Oc3cccnc3)n2)CC1 | -9.55% |
| CC(C)(C)C(=O)N1CCC(n2nc(-c3ccco3)ccc2=O)CC1 | -15.4% |
| CCC(=O)N1CCCC1c1csc(Nc2cnccn2)n1 (stereo not given) | -2.8% |
| CC(C)(C)OC(=O)N1CCN(c2nnc(Br)s2)CC1 | 10.8% |
| O=C(O)c1cnc(OCC2CC2)c(Br)c1 | 9.38% |
| O=C(COC1CCCCC1)Nc1ccn(CCc2ccncc2)n1 | -3.87% |
| Clc1ccc(N2CCN(CCCN3CCCCC3)CC2)nc1 | 0.563% |
| O=C1COc2cc(C(=O)N3CCCC(n4ccnc4)C3)ccc2N1 (stereo not given) | 1.75% |
| COc1ccc(C)cc1CN(CC(N)=O)C(C)C | -0.846% |
| CC1CN(C(=O)Nc2cc(C(F)(F)F)c[nH]c2=O)CCO1 (stereo not given) | 3.44% |
| CCN(CC)C1CCN(C(=O)NCc2cccc(NC(C)=O)c2)C1 (stereo not given) | 4.55% |

| Compound | cytotoxicity at 10 µM |
| --- | --- |
| CC1COc2ccccc2N1C(=O)c1ccnc(-n2cncn2)c1 (stereo not given) | 12.5% |
| COc1cc(CN(C)C(=O)NCc2cccnc2OC)ccc1SC | -8.82% |
| Cc1ccc(CNC(C)c2nnc3n2CCCC3)o1 (stereo not given) | -7.17% |
| CC(C)(O)CNC(=O)NCc1nccn1CCc1ccccc1 | 3.04% |
| CN(C(=O)NCc1nccn1CCc1ccccc1)C1CCC1 | 1.96% |
| O=C(NCc1nccn1CCc1ccccc1)NCC1(O)CCC1 | -2.97% |
| CC(C)C(C)NC(=O)Nc1ccc(CS(=O)(=O)C(C)C)cc1 (stereo not given) | -1.28% |
| CC1CN(C)c2ccccc2CN1C(=O)c1cscn1 (stereo not given) | -1.03% |
| O=C(C1CCCC1)N1CCCC1c1nnc2n1CCCCC2 (stereo not given) | -2.58% |
| CC(C)C(NC(=O)c1ccccc1F)C(=O)N1CCC2(CC1)OCCO2 (stereo not given) | 7.04% |
| O=C(Nc1cccn(Cc2ccccc2)c1=O)c1ccncc1F | 14.8% |
| Cc1ccc(CCC(C)NC2CCN(C(N)=O)CC2)cc1 (stereo not given) | -0.613% |
| Cc1cc(CNc2ccc3nc(C)sc3c2)no1 | -5.2% |
| CN(C)c1cccc(CNC(=O)Nc2ccc3[nH]nnc3c2)n1 | 3.15% |
| Cc1nc(CNC(C(=O)N2CCOCC2)c2ccccc2)cs1 (stereo not given) | 7.33% |
| Cc1cc(CNC2(c3ccccc3F)CC2)no1 | 5.71% |
| Cc1cnn(CCCNC(=O)NCCS(=O)(=O)Nc2ccccc2)c1 | 1.07% |
| CCNC(=O)C1CCCN(C(=O)Nc2cc(C#N)ccc2OCC)C1 (stereo not given) | -1.71% |
| CCC(=O)NCc1cc(Br)c(OC)c(OC)c1 | -0.0582% |
| Cc1cc(=O)n2ncnc2n1CC(O)c1cc(F)ccc1F (stereo not given) | 1.7% |
| Cc1[nH]ccc1C(=O)Nc1cccc(CN2CCC(O)CC2)c1 | 0.149% |
| COc1ccc(C2CCCN2S(=O)(=O)N(C)CC(C)C)cc1 (stereo not given) | -6.72% |

| Compound | cytotoxicity at 10 µM |
| --- | --- |
| CC(C)CNC(=O)C1=NOC2(CCN(Cc3ccoc3)C2)C1 (stereo not given) | -3.42% |
| CS(=O)(=O)NCc1cc(-c2cc(F)cc(F)c2)nc(N2CCOCC2)n1 | -9.24% |
| CC(C)n1cc(-c2nc3cc(S(=O)(=O)N4CCCC4)ccc3n2C)cn1 | 1.12% |
| CCCc1ccc(CN2CCN(C(=O)N(C)C)[C@@H]3CS(=O)(=O)C[C@@H]32)o1 | 8.69% |
| Cc1nc(N2CCCC(OCc3ccccn3)C2)c2c(C)noc2n1 (stereo not given) | 0.622% |
| O=C(CCN1CCCO1)N1CCCC(CO)(CCCc2ccccc2)C1 (stereo not given) | 2.76% |
| CCCc1ccc(CN2CCN(c3ncccn3)[C@@H]3CS(=O)(=O)C[C@@H]32)o1 | 1.66% |
| CCCn1c(C)c(CC(=O)NCCNC(C)=O)c2c1CC(C)(C)CC2=O | 6.2% |
| Cc1c[nH]c(C(=O)N2CCCC2c2ccc(C(=O)N3CCSCC3)s2)n1 (stereo not given) | 2.73% |
| Cc1oc(-c2ccoc2)nc1CN1CCC[C@H]1CO | -16.5% |
| CC(C)c1noc(CN(C)C(=O)C2COc3ccccc3C2)n1 (stereo not given) | 2.77% |
| CCc1cnc(NCC(CC)N2CCOCC2)nc1 (stereo not given) | 12.8% |
| COc1ccccc1S(=O)(=O)N1CCC2(CC1)OCCCC2O (stereo not given) | 0.0773% |
| CN1CCCN(C[C@@H]2CN(C(=O)CCC3CCCC3)C[C@@H]2CO)CC1 | -20.6% |
| CCN1CCn2nc(CCC(=O)N3CCCC3)cc2C1 | 0.685% |
| Cn1cc(CN2CC[C@@H]3[C@@H](CCC(=O)N3CCc3c[nH]cn3)C2)cn1 | -9.73% |
| CCc1nc(C)cn1C(=O)Nc1ccc(C)cc1 | -1.64% |
| Cn1c(=O)c2cc(C(=O)NCc3ccncc3)ccc2n(C)c1=O | -11.1% |
| CCN(CC)CC(=O)N(C)C(c1cccc(F)c1)c1ccccn1 (stereo not given) | -6.54% |
| CCN(Cc1ccc2c(c1)OCO2)S(=O)(=O)N(C)C(C)C | 8.55% |
| COC(=O)C(NC(=O)CCc1ccco1)c1cc(F)ccc1F (stereo not given) | -0.448% |
| CN(Cc1cccs1)C(=O)CN1CCCC(Cn2cncn2)C1 (stereo not given) | -3.95% |

| Compound | cytotoxicity at 10 µM |
| --- | --- |
| CN(C)c1cc(C(=O)N2CCCC2)ccn1 | -4.1% |
| CC(C(=O)N1CCCN(Cc2cscn2)CC1)N1CCOCC1 (stereo not given) | -11.4% |
| Cn1cc(C#N)c(=O)n(CC(O)c2ccccc2F)c1=O (stereo not given) | -11% |
| O=C(NCCCOCC1CC1)Nc1ccc(-n2cncn2)c(F)c1 | -0.132% |
| CCN(CC1COc2ccccc2O1)C(=O)CCn1cncn1 (stereo not given) | -9.21% |
| Cc1nc(-c2ccsc2)ccc1C(=O)NC(C)CN1CCOCC1 (stereo not given) | -13.8% |
| Cc1ccccc1CN(C)C(=O)CN1CCOC(Cn2cccn2)C1 (stereo not given) | -5.1% |
| Cc1cc(C)n(CC2CCCN2Cc2cscn2)n1 (stereo not given) | -7.65% |
| CC(C)Oc1ccc(CNC(=O)CC(F)(F)F)cc1F | -1.08% |
| COCCN1CCC(CNC(=O)C2(c3cccc(C)c3)CC2)CC1 | -1.88% |
| CC(C)OCCCNC(=O)c1ccc(-c2ccco2)[nH]c1=O | -4.45% |
| O=C(NCc1cccs1)c1nc2c(o1)CN(C(=O)c1cccnc1)C2 | -6.04% |
| CN(Cc1cncnc1)[C@H]1CN(CC2CC2)[C@@H]2CCCO[C@@H]21 | -9.87% |
| c1ccc(OC[C@]23COC[C@H]2CN(C2CCOCC2)C3)nc1 | -2.6% |
| CN(C)CCN1CCN(Cc2cccc(C#N)c2)Cc2cccnc21 | -1.57% |
| Fc1cccc(-c2c[nH]c(C3CCCN3)n2)c1 (stereo not given) | -5.93% |
| CC(=O)N1CCC2(CC1)C(=O)N(CC1CCN(C)CC1)c1ccccc12 | 1.73% |
| COCC(=O)NCC1Cn2nnc(-c3ccncc3)c2CO1 (stereo not given) | 8.22% |
| CN1CC(=O)N(c2cccc(F)c2)CC12CCN(CC1CCOCC1)C2 (stereo not given) | 0.887% |
| CC(C)NC(=O)[C@H]1C[C@@H]2[C@@H](C1)OCCN2Cc1cnn(C)c1 | 5.68% |
| O=C(CC1CCC2(CC1)CCN(Cc1cccnc1)CC2)N1CC=CC1 | -2.13% |
| CN(C)C(c1ccccn1)C1CCC(CNC(=O)CC2CCCC2)CC1 (stereo not given) | 9.43% |

Reference: ChEMBL document CHEMBL4513216, “Probing the Open Global Health Chemical Diversity Library for Multistage-Active Starting Points for Next-Generation Antimalarials” (ACS Infect Dis, 2020)
